CFTR F508del cor: CFTR F508del correction in bronchial cells; CFBE cells, YFP halide quenching; stimulated with forskolin plus potentiator P3; % fluorescence drop versus neutral controls; activity (quench increase), % at 7.58 µM; actives 0.36% (n = 350,000); AID 720511;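 active = mean added fluorescence quench of at least 8% versus neutral control, with both replicates also reaching 8%; inconclusive = only one of the mean or replicate conditions met; inactive = mean below 8% and not both replicates reaching 8%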;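 note: cells transiently co-express mutant CFTR-F508del with the halide-sensitive YFP; corrector assay measuring rescue of mutant channel to the surface after 24 h compound exposure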
S100A4 MyoIIA: inhibitors of human S100A4 binding to myosin IIA peptide; AID 652163; inhibition, % at 10.7 µM; S100A4/TAMRA-MyoIIA peptide fluorescence polarization; P26447; actives 0.14% (n = 360,000);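 active = mean inhibition of at least 70% across replicates, with every replicate also reaching that level; inconclusive = mean inhibition reaches 70% but some replicates fall short; inactive = mean inhibition below 70%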
Target sequence (P26447 whole entry, looked up): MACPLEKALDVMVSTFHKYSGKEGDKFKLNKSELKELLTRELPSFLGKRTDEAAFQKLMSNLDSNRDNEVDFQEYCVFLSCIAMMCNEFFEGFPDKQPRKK
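Test system: S100A4 monomer protein; Medium: HEPES pH 7.2 with CaCl2, KCl, NaCl, DTT, Triton; Probe or stimulus: TAMRA-labelled myosin IIA heavy-chain peptide probe, 5 nM; Doses: one dose per compound; Times: polarization read 5 min after assay mix addition, stable 5–60 min; Benchmarks: neutral control DMSO, positive control TFP.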
FGF22 binding: FGF22 (human) thermal shift binding | recombinant FGF22 thermal shift, SYPRO orange fluorescence; percent of sucrose octasulfate shift, DMSO zero | actives 1.5% (n = 340,000) | Q9HCT0 | activity (Tm shift, normalised), % at 9.99 µM;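 active = mean Tm shift, scaled 0 neutral to 100 positive control, at about 1.3% or above, every replicate too, limit read from the data; inconclusive = no clear call, values can overlap the other calls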
Target sequence (Q9HCT0 whole entry, looked up): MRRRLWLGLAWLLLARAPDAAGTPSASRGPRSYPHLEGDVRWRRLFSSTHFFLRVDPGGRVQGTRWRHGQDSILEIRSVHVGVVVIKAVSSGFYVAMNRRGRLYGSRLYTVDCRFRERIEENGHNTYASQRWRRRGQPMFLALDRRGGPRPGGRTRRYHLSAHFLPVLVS
dFosB act: activators of mouse delta FosB homodimer; P13346; purified delta FosB, TAMRA-CDK5 oligo fluorescence polarization; percent of positive-control signal above neutral wells; activation, % at 25 µM; actives 0.99% (n = 340,000);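 active = mean activation above about 17%, with every replicate also reaching it, limit read from the data, passing the limit was not always enough; inconclusive = only one of the two conditions met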
Large screens that a line does not name were inactive. Shown are actives, neighbours in structure and some others; about 2.2% of the full set was active somewhere.

CO[C@@H]1CN(C)C(=O)c2cc(NC(=O)C3CCCC3)ccc2OC[C@H](C)N(C(=O)CC2CC2)C[C@@H]1C	none (no result: dFosB act)
COCCNC(=O)[C@H]1[C@H](CO)[C@H]2Cn3c(cccc3=O)[C@H]2N1Cc1ccccc1OC	none (no result: FGF22 binding, dFosB act)
O=C(NC(C(=O)N/N=C/c1ccncc1)c1n[nH]c(=O)c2ccccc12)c1ccccc1 (configuration not stated)	none
COc1ccc(-c2cnc3c(NC=O)cc(-c4ccccc4)cn23)cc1OC	CFTR F508del cor 13.2 (no result: dFosB act)
COc1ccc(S(=O)(=O)N(C)C[C@H]2Oc3ccc(NC(=O)Cc4ccccc4)cc3CC(=O)N([C@H](C)CO)C[C@@H]2C)cc1	none (no result: dFosB act)
CC(=O)N(C)C[C@H]1Oc2ncc(C#CC(C)(C)O)cc2C(=O)N([C@@H](C)CO)C[C@@H]1C	none (no result: dFosB act)
CCc1ccc(CNC(=O)c2nn(C)c3c2CS(=O)(=O)c2ccccc2-3)cc1	FGF22 binding 67.9
CCOC(=O)c1cc(-c2ccc(C)cc2)n(CCC(=O)NC(C)CC)c1C (configuration not stated)	none (no result: CFTR F508del cor, S100A4 MyoIIA, FGF22 binding)
CN(C)CC#Cc1ccc([C@H]2[C@H]3CN(C(=O)C4CCCC4)CCCCN3[C@H]2CO)cc1	none (no result: S100A4 MyoIIA, FGF22 binding, dFosB act)
CCC(=O)Nc1ccc(C(=O)Nc2ccc(Br)cc2F)cc1	FGF22 binding 43.5
Cc1ccc(S(=O)(=O)N(C)C[C@H]2OCCCC[C@@H](C)Oc3ccc(NS(=O)(=O)c4c(C)noc4C)cc3C(=O)N([C@@H](C)CO)C[C@H]2C)cc1	S100A4 MyoIIA 94 (no result: dFosB act)
O=C(O)CCC(=O)N1CCCC1	FGF22 binding 42.9
C[C@@H]1CN([C@@H](C)CO)C(=O)c2cc(NS(=O)(=O)c3ccc(Cl)cc3)ccc2O[C@@H]1CN(C)Cc1ccc(C(F)(F)F)cc1	CFTR F508del cor 9.8 (no result: S100A4 MyoIIA, FGF22 binding, dFosB act)
Cc1c(OCC(=O)NCCN2CCOCC2)ccc2c3c(c(=O)oc12)CCC3	CFTR F508del cor 10.9
c1cc2c(cc1C1CCCCC1)c1c3n2CCCNC3CCC1 (configuration not stated)	dFosB act 25 (no result: CFTR F508del cor, S100A4 MyoIIA, FGF22 binding)
C[C@@H]1CN([C@H](C)CO)C(=O)c2cc(N(C)C)ccc2O[C@@H](C)CCCCO[C@@H]1CN(C)C(=O)Cc1ccccc1	none (no result: dFosB act)
CC(=O)Nc1ccc(NC(=O)c2cc(=O)c3cc(C)cc(C)c3o2)cc1	none
CCCC[n+]1c(C)sc2ccc(C)cc21	FGF22 binding 43.2
COc1ccc(N(CC(=O)NCc2ccco2)S(=O)(=O)c2ccccc2)cc1	FGF22 binding 43
CC(C)(c1cc(Br)c(O)c(Br)c1)c1cc(Br)c(O)c(Br)c1	FGF22 binding 1.6
Cc1noc(C)c1NC(=O)Nc1ccc2c(c1)CC(=O)N([C@@H](C)CO)C[C@@H](C)[C@H](CN(C)Cc1ccccc1)O2	none (no result: dFosB act)
N#CC(C#N)=C1C=C2C=C(N3CCOCC3)CCC2CC1 (configuration not stated)	CFTR F508del cor 70
CC(C)c1ccc(NC(=O)c2snc3ccc(Cl)cc23)cc1	FGF22 binding 44.3
C=CCOC(=O)[C@H]1[C@@H]2C(=O)O[C@@H](c3ccccc3)[C@@H](c3ccccc3)N2[C@@H](c2ccc(OCCOC(=O)[C@H]3C[C@H]4C(=O)N[C@@H](CC(C)C)C(=O)N4[C@H]3c3ccc(O)cc3)cc2)[C@]12C(=O)Nc1ccccc12	none (no result: dFosB act)
CNC[C@H]1OCCCC[C@H](C)Oc2ccc(NC(=O)Cc3ccccc3)cc2C(=O)N([C@H](C)CO)C[C@@H]1C	none (no result: dFosB act)
CNC(=O)C[C@H]1CC[C@H]2[C@@H](COc3ccc(NC(=O)c4cc(C)on4)cc3C(=O)N2C)O1	none (no result: S100A4 MyoIIA, dFosB act)
Cc1ccc(NC(=O)/C(=C\c2cccnc2)NC(=O)c2ccco2)cc1	none (no result: CFTR F508del cor, S100A4 MyoIIA, FGF22 binding)
CCCNC(=O)Cn1c(-c2ccc(F)cc2)cc(C(=O)OCC)c1C	FGF22 binding 43
COC(=O)c1c(NC(=O)CCCC(=O)O)sc(C)c1C	none (no result: CFTR F508del cor, S100A4 MyoIIA, FGF22 binding)
C[C@@H]1CN([C@@H](C)CO)C(=O)c2cc(NC(=O)C3CCCCC3)ccc2O[C@@H]1CN(C)C(=O)Nc1ccccc1	none (no result: dFosB act)
CCOc1ccccc1-n1c(SCC(=O)N2CCCc3ccccc32)nnc1-c1cccnc1	none (no result: CFTR F508del cor, S100A4 MyoIIA, FGF22 binding)
COc1ccc(-c2cc(=O)[nH]c(=S)[nH]2)cc1	none
Cn1nc(C(=O)N2CCN(S(=O)(=O)c3ccc(Cl)cc3)CC2)c2ccccc2c1=O	none
